Reference: ChEMBL document CHEMBL2169833, “Solubility-driven optimization of phosphodiesterase-4 inhibitors leading to a clinical candidate” (J Med Chem, 2012)
Converted amounts (≈) assume the structure as drawn.

Tests used:
[1] = system: Rattus norvegicus; assay: Oral bioavailability in rat at 4.2 umol/kg; assay type: ADME, organism-based; settings: in vivo
How it was run: (§1)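 Rat PK after iv and po dosing, some compounds given as the potassium or sodium salt. Vehicle was PBS or 25/75 PEG200/PBS. Dose matched formulation strength: iv 1.05, 2.1 or 4.2 μmol/kg; po 2.1 or 4.2 μmol/kg. For some compounds iv and po used the same dose (2.1 or 4.2 μmol/kg).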

[2] = Tmax in rat at 4.2 umol/kg, po; assay type: ADME, organism-based; settings: in vivo; how it was run: as §1
[3] = system: Rattus norvegicus; assay: (§2) AUC total in rat at 4.2 umol/kg, po; assay type: ADME, organism-based, Plasma; settings: in vivo; how it was run: as §1
[4] = Half life in rat at 4.2 umol/kg, po; assay type: ADME, organism-based; settings: in vivo; how it was run: as §1
[5] = Volume of distribution at steady state in rat at 2.1 umol/kg, iv; assay type: ADME, organism-based; settings: in vivo, read-out: Vdss; how it was run: as §1
[6] = Half life in rat at 2.1 umol/kg, po; assay type: ADME, organism-based; settings: in vivo; how it was run: as §1
[7] = target: 3',5'-cyclic-AMP phosphodiesterase 4D (Homo sapiens, UniProt Q08499); assay: Inhibition of human PDE4D-mediated [3H]CAMP hydrolysis after 30 to 60 mins by scintillation proximity assay
How it was run: (§3)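 Enzyme was diluted in 10 mM Tris-HCl pH 7.5 with 1 mM EDTA to give 10–30% substrate hydrolysis. Substrate was [3H]-cAMP (0.1 μCi) with 1 μM cAMP. Inhibitors were tested at 10 concentrations with 1% DMSO, 30−60 min at room temperature, stopped with PDE SPA beads and counted. IC50 came from curves. Mean of ≥2 experiments in duplicate, SEM where n ≥ 3.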

[8] = Clearance in rat at 1.05 umol/kg, iv; assay type: ADME, organism-based; settings: in vivo; how it was run: as §1
[9] = target: Phosphodiesterase 4 (Homo sapiens, UniProt P27815+Q08499+Q07343+Q08493); assay: Inhibition of PDE4 in human PBMC assessed as inhibition of LPS-induced TNFalpha production incubated for 10 mins prior to LPS-challenge measured after 20 hrs by sandwich ELISA
How it was run: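 Human PBMC were isolated from normal donors by Ficoll−Hypaque and grown at 1 × 10⁶ cells/mL in RPMI1640 with 10% FCS. Compound was preincubated 10 min, then LPS added (10 ng/mL, stock added). Cells were incubated 20 h at 37 °C in 5% CO₂. Supernatant TNF-α was measured by sandwich ELISA at OD405 (sensitivity ~10 pg/mL). IC50 came from inhibition curves.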

[10] = Thermodynamic aqueous solubility of the compound at pH 6.8; assay type: physicochemical; settings: buffer, read-out: Therm_solubility
[11] = Volume of distribution at steady state in rat at 1.05 umol/kg, iv; assay type: ADME, organism-based; settings: in vivo, read-out: Vdss; how it was run: as §1
[12] = target: 3',5'-cyclic-AMP phosphodiesterase 4A (Homo sapiens, UniProt P27815); assay: Inhibition of human PDE4A-mediated [3H]CAMP hydrolysis after 30 to 60 mins by scintillation proximity assay; how it was run: as §3
[13] = Cmax in rat at 2.1 umol/kg, po; assay type: ADME, organism-based; set-up: dose 2.1 umol/kg, route oral; settings: in vivo; how it was run: as §1
[14] = AUC total in rat at 2.1 umol/kg, po; assay type: ADME, organism-based, Plasma; settings: plasma, 2.1 umol/kg; how it was run: as §1
[15] = Tmax in rat at 2.1 umol/kg, po; assay type: ADME, organism-based; settings: in vivo; how it was run: as §1
[16] = target: 3',5'-cyclic-AMP phosphodiesterase 4B (Homo sapiens, UniProt Q07343); assay: Inhibition of human PDE4B-mediated [3H]CAMP hydrolysis after 30 to 60 mins by scintillation proximity assay; how it was run: as §3
[17] = system: Rattus norvegicus; assay: (§4) Oral bioavailability in rat at 2.1 umol/kg; assay type: ADME, organism-based; settings: in vivo; how it was run: as §1
[18] = system: Rattus norvegicus; assay: Antiinflammatory activity in po dosed ovalbumin-sensitized Brown Norway rat assessed as inhibition of ovalbumin-induced eosinophil influx into BALF administered 2 hrs prior to ovalbumin-challenge measured after 24 hrs; assay type: functional
How it was run: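 Brown Norway rats were actively sensitized and dosed orally at 0.3, 1 or 3 mg/kg, or with vehicle PEG200:saline 1:1, 2 h before inhaled ovalbumin challenge. Saline-challenged rats served as controls. Eosinophils were counted in BAL fluid 24 h after challenge. Mean ± SEM, 5−10 animals per group. ED50 was estimated.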

[19] = as §4; assay type: ADME, organism-based; settings: in vivo, 2.1 umol/kg; how it was run: as §1
[20] = system: Mus musculus; assay: Antiinflammatory activity in po dosed BALB/c mouse assessed as inhibition of LPS-induced neutrophil influx into BALF administered 1 hr prior to LPS-challenge measured after 3 hrs; assay type: functional
How it was run: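 Mice were given vehicle (PEG200:saline 1:1) or compound orally at 1−30 mg/kg, 1 h before LPS challenge. The control group got vehicle with PBS challenge. Animals were killed 3 h after challenge. Pooled from two experiments, 6−15 mice per group. Mann−Whitney test versus vehicle/LPS animals.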

[21] = system: Mustela putorius furo; assay: Toxicity in ferret assessed as emesis at 0.075 to 4.8 mg/kg, po after 4 hrs; assay type: organism-based; set-up: dose 0.075-4.8 mg/kg, route oral; settings: in vivo
[22] = as §2; assay type: ADME, organism-based, Plasma; settings: plasma, 4.2 umol/kg; how it was run: as §1
[23] = Volume of distribution at steady state in rat at 4.2 umol/kg, iv; assay type: ADME, organism-based; settings: in vivo, read-out: Vdss; how it was run: as §1
[24] = Cmax in rat at 4.2 umol/kg, po; assay type: ADME, organism-based; set-up: dose 4.2 umol/kg, route oral; settings: in vivo; how it was run: as §1
[25] = Clearance in rat at 4.2 umol/kg, iv; assay type: ADME, organism-based; settings: in vivo; how it was run: as §1

Chain of 3',5'-cyclic-AMP phosphodiesterase 4A (P27815 whole entry): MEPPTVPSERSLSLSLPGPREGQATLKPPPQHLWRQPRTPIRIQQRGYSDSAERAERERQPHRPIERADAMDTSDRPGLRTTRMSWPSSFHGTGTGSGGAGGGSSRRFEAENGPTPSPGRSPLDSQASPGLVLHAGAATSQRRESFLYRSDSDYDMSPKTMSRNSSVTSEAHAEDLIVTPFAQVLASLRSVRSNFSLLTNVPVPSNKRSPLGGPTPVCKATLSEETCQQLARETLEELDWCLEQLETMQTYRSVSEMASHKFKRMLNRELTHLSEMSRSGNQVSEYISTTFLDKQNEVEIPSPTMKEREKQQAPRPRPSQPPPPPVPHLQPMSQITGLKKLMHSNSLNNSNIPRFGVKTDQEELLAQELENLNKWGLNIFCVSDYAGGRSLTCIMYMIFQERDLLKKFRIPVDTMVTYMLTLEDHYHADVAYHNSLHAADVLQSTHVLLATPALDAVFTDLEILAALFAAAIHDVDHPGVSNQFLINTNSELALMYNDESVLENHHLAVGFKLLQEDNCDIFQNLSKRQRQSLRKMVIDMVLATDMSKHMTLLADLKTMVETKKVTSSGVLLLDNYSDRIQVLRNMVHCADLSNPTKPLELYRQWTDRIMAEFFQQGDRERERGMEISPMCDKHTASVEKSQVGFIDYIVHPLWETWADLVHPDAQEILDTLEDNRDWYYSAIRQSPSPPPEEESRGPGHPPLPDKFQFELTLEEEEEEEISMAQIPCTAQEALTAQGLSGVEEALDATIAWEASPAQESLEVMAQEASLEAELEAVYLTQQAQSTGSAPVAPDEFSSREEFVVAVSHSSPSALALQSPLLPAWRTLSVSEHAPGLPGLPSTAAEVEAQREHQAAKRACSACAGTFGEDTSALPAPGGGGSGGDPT
Chain of 3',5'-cyclic-AMP phosphodiesterase 4B (Q07343 whole entry): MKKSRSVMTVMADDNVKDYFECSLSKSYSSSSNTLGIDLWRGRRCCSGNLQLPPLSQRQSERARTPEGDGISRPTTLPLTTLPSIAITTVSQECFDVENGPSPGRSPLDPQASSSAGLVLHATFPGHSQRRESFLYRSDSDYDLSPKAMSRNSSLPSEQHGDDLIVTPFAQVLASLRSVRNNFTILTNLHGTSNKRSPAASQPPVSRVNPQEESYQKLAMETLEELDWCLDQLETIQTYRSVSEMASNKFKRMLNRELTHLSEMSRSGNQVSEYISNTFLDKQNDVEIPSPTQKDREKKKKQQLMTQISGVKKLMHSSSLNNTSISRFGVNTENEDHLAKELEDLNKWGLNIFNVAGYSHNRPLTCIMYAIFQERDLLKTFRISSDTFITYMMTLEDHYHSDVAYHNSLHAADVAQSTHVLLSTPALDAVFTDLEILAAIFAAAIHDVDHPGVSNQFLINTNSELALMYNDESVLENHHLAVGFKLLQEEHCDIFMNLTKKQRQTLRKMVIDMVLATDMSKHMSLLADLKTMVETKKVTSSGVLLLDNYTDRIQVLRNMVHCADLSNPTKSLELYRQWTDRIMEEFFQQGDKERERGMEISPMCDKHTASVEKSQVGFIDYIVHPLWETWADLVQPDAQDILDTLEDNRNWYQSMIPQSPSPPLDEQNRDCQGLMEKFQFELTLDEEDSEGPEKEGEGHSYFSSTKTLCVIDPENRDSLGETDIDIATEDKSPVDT
Chain of 3',5'-cyclic-AMP phosphodiesterase 4D (Q08499 whole entry): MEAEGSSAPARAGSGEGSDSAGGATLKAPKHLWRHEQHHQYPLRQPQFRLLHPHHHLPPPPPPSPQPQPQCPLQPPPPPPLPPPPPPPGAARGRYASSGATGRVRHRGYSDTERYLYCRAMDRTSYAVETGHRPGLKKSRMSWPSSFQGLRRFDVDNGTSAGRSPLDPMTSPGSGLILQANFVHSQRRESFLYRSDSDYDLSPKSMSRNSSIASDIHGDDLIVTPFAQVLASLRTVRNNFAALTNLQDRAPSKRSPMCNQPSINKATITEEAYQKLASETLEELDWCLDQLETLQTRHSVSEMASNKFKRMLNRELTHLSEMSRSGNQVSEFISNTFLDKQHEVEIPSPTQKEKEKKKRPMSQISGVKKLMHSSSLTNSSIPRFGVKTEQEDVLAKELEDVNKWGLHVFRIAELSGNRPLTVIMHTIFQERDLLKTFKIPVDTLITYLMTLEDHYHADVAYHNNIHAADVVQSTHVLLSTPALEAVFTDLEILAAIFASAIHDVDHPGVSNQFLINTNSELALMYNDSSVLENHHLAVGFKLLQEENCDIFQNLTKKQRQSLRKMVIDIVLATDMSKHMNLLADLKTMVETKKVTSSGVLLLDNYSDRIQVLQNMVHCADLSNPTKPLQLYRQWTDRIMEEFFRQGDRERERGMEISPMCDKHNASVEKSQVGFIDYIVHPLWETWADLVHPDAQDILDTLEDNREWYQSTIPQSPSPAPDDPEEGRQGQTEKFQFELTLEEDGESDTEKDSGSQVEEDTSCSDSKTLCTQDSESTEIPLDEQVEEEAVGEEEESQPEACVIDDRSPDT

Row | Compound | half-life [6] [h] | IC50 [7] [nM] | clearance [8] [mL/min/kg] | IC50 [9] [nM] | solubility thermodynamic [10] [µg/mL] | Vd [11] [L/kg] | IC50 [12] [nM] | Cmax [13] [µM] | AUC [14] [µM·h] | Tmax [15] [h] | IC50 [16] [nM] | other results
1 | O=C([O-])C1CCN(c2cc3cccnc3c(-c3cccc(F)c3)n2)CC1.[Na+] |  |  |  |  |  |  |  |  |  |  |  | F [1]: 70%; Tmax [2]: 2.88 h; AUC [3]: 3919 µM·min; half-life [4]: 17 h; Vd [5]: 0.24 L/kg
2 | N#Cc1cccc(-c2nc(N3CCC(C(=O)O)CC3)cc3cccnc23)c1 | 23 | 19 | 1.16 | 851 | > 4000 | 0.72 | 271 | 2.8 | 46.1 | 2.15 | 168 | F [17]: 158%
3 | O=C(O)[C@H]1CC[C@H](c2cc3cccnc3c(-c3cccc(OC(F)(F)F)c3)n2)CC1 |  |  |  |  |  |  |  |  |  |  |  | inhibition [18]: Dose-dependent effect
4 | O=C(O)C1CCN(c2cc3cccnc3c(-c3cccc(F)c3)n2)CC1 |  | 51 |  | 769 | > 4000 |  | 587 |  |  |  | 1330 | 
5 | O=C([O-])[C@H]1CC[C@H](c2cc3cccnc3c(-c3cccc(OC(F)(F)F)c3)n2)CC1.[K+] | 29 |  | 0.65 |  |  | 0.36 |  | 3.6 | 84 | 7.42 |  | bioavailability [19]: 107%
6 | O=C([O-])C1CCN(c2cc3cccnc3c(-c3cccc(OC(F)(F)F)c3)n2)CC1.[Na+] | 7 |  | 0.98 |  |  | 0.25 |  | 4.49 | 54.4 | 2.88 |  | bioavailability [19]: 149%
7 | O=C(Nc1c(Cl)cncc1Cl)c1ccc(OC(F)F)c(OCC2CC2)c1 [ROFLUMILAST] |  |  |  |  |  |  |  |  |  |  |  | ED50 [20]: 12.4 mg/kg; Activity [21]: Toxic; ED50 [18]: 0.74 mg/kg
8 | N#Cc1cccc(-c2nc([C@H]3CC[C@H](C(=O)[O-])CC3)cc3cccnc23)c1.[K+] |  |  |  |  |  |  |  |  |  |  |  | Tmax [2]: 25 h; AUC [22]: 1880 µM·h; Vd [23]: 0.25 L/kg; half-life [4]: 193 h; Cmax [24]: 8.3 µM; clearance [25]: 0.22 mL/min/kg
9 | CSc1cccc(-c2nc(N3CCC(C(=O)O)CC3)cc3cccnc23)c1 |  | 51 |  |  | 378 (≈ 996 µM) |  | 587 |  |  |  | 1330 | 
10 | COc1cccc(-c2nc(N3CCC(C(=O)O)CC3)cc3cccnc23)c1 |  | 45 |  | 1930 | > 1000 |  | 537 |  |  |  | 615 | 
